Assay type in all cases: tissue-based
The target of data set [1] is T1, Amine oxidase [flavin-containing] B (Rattus norvegicus, UniProt P19643).
T1 sequence (P19643 whole entry): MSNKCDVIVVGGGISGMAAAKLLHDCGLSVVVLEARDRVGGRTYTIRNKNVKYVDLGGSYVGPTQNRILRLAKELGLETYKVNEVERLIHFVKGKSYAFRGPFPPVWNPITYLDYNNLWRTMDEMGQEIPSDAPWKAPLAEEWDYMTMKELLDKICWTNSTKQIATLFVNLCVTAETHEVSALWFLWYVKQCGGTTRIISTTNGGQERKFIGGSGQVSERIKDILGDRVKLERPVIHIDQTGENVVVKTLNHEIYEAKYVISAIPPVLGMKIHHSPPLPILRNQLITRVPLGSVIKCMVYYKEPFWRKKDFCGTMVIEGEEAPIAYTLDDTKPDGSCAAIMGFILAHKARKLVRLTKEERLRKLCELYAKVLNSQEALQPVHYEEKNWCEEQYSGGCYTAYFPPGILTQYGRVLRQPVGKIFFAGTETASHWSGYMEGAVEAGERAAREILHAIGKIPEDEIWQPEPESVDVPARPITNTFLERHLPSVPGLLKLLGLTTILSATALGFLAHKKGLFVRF
Nature of the data set: Inhibition of Sprague-Dawley rat MAO-B in brain mitochondrial homogenate assessed as 4-hydroxyquinoline by spectrophotometric method.

The target of data set [2] is T2, MAO-A (amine oxidase [flavin-containing] A) (Rattus norvegicus, UniProt P21396).
T2 sequence (P21396 whole entry): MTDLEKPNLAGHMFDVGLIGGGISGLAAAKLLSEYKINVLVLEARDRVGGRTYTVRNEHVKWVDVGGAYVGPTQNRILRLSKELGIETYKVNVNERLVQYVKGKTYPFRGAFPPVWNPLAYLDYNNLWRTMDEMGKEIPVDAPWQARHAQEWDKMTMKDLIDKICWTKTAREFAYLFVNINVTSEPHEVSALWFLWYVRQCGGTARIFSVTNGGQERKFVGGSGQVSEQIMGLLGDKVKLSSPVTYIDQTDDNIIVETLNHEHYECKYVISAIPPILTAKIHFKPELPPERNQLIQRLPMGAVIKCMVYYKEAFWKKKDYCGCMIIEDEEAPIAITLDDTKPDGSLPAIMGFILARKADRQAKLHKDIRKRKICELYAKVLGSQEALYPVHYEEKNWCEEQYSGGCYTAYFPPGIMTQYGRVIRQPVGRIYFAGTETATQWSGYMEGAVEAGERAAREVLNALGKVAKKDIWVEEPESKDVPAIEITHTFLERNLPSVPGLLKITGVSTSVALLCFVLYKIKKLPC
Nature of the data set: Inhibition of Sprague-Dawley rat MAO-A in brain mitochondrial homogenate assessed as 4-hydroxyquinoline at 10 uM by spectrophotometric method. In short, it runs like this: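 Crude mitochondrial fraction from male Sprague-Dawley rat brain (200-250 g) was used at 1 mg/mL and pretreated with (-)-L-deprenyl 250 nM to isolate MAO-A. Compound was given at 10 μM in DMSO (final 5% v/v) with a 5 min preincubation. Kynuramine was added at 90 μM (KM), and 4-hydroxyquinoline formation was read at 314 nm for 5 min. Values are means of 2-3 independent experiments.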

The target of data set [3] is T3, Amine oxidase [flavin-containing] A (Rattus norvegicus, UniProt P21396).
T3 sequence (P21396 whole entry): T2 sequence (P21396 whole entry)
Nature of the data set: Inhibition of Sprague-Dawley rat MAO-A in brain mitochondrial homogenate assessed as 4-hydroxyquinoline by spectrophotometric method. In short, it runs like this:
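The MAO-A source was a crude male Sprague-Dawley rat brain mitochondrial fraction (1 mg/mL), pretreated with (-)-L-deprenyl 250 nM. Compound in DMSO (final 5% v/v) was preincubated for 5 min, then kynuramine was added at 90 μM (KM). 4-Hydroxyquinoline formation was monitored at 314 nm for 5 min.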

We go through 12 molecules from ChEMBL document CHEMBL3352257, “In silico design of novel 2H-chromen-2-one derivatives as potent and selective MAO-B inhibitors” (Eur J Med Chem, 2015).

The structures appear in SMILES notation.

In the case of `O=C(O)COc1cc(=O)oc2cc(OCc3cccc(Cl)c3)ccc12`, the IC50 in data set [1] was 31600 nM.

In the case of `O=c1cc(CCBr)c2ccc(OCc3cccc(Cl)c3)cc2o1`, the half-maximal inhibitory concentration (IC50) in data set [1] was 32.4 nM. Further, the inhibition at 10 µM in data set [2] worked out at 22%.

`NC(=O)CCc1cc(=O)oc2cc(OCc3cccc(Cl)c3)ccc12`: the 50% inhibitory concentration (IC50) in data set [1] is 15.1 nM; in data set [3] it was 4270 nM.

Regarding `O=c1cc(CCO)c2ccc(OCc3cccc(Cl)c3)cc2o1`, the IC50 in data set [1] was 7.41 nM; in data set [3] it was 4680 nM.

Take `O=C(CCl)Nc1cc(=O)oc2cc(OCc3cccc(Cl)c3)ccc12`: the IC50 is 398 nM in data set [1] and 5750 nM in data set [3].

Consider `O=c1cc(CCCl)c2ccc(OCc3cccc(Cl)c3)cc2o1`, for which, in data set [1], the IC50 was 12.9 nM. Moreover, the inhibition at 10 µM in data set [2] came out at 3%.

Take `O=c1cc(CCN2CCCCC2)c2ccc(OCc3cccc(Cl)c3)cc2o1`: the IC50 in data set [1] was 3800 nM. Besides, in data set [2], the inhibition at 10 µM stood at 1%.

Regarding `O=C(O)CCc1cc(=O)oc2cc(OCc3cccc(Cl)c3)ccc12`, in data set [1], the IC50 is 1200 nM. Besides, the inhibition at 10 µM in data set [2] was 13%.

Regarding `CCNC(=O)Nc1cc(=O)oc2cc(OCc3cccc(Cl)c3)ccc12`, the IC50 in data set [1] was 31600 nM.

On to `N#CCCc1cc(=O)oc2cc(OCc3cccc(Cl)c3)ccc12`, for which the IC50 in data set [1] was 28.8 nM. The inhibition at 10 µM in data set [2] is 22%.

Regarding `NC(=O)CNc1cc(=O)oc2cc(OCc3cccc(Cl)c3)ccc12`, the values for the IC50 in data set [1] and in data set [3] were 49 nM and 95.5 nM, respectively.

For the molecule `O=C(O)c1cc(=O)oc2cc(OCc3cccc(Cl)c3)ccc12`, the IC50 in data set [1] is 100000 nM.
